{"source": "ChEMBL document CHEMBL4261536", "about": "“Encapsulation of nor-β-lapachone into poly(d,l)-lactide-co-glycolide (PLGA) microcapsules: full characterization, computational details and cytotoxic activity against human cancer cell lines” (Medchemcomm, 2017)", "key": {"OVCAR-8 [1]": {"tested_on": "OVCAR-8", "test": "Cytotoxicity against human OVCAR8 cells assessed as decrease in cell viability after 72 hrs by MTT assay", "type": "functional, cell-based", "details": "OVCAR-8, 72 h", "procedure,_shortened": "(§1)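 Cells grown in RPMI 1640 with 10% FBS and penicillin/streptomycin at 37°C, 5% CO2. Seeded at 0.1×10⁶ cells/well (HCT-116: 0.7×10⁵). After 24 h, drug in DMSO added at […]; controls got DMSO. Exposure 72 h, with prostate lines read at 24, 72 and 96 h. Then MTT (0.5 mg/mL) for 3 h, formazan dissolved in DMSO, A595 expressed as % of control. IC50 by nonlinear regression from three independent experiments in triplicate.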"}, "DU-145 [2]": {"tested_on": "DU-145", "test": "Cytotoxicity against human DU145 cells assessed as decrease in cell viability after 72 hrs by MTT assay", "type": "functional, cell-based", "details": "DU-145, 72 h", "procedure,_shortened": "as §1"}, "PC-3M [3]": {"tested_on": "PC-3M", "test": "Cytotoxicity against human PC3M cells assessed as decrease in cell viability after 72 hrs by MTT assay", "type": "functional, cell-based", "procedure,_shortened": "as §1"}, "SF-295 [4]": {"tested_on": "SF-295", "test": "Cytotoxicity against human SF295 cells assessed as decrease in cell viability after 72 hrs by MTT assay", "type": "functional, cell-based", "details": "SF-295, 72 h", "procedure,_shortened": "as §1"}, "HCT-116 [5]": {"tested_on": "HCT-116", "test": "Cytotoxicity against human HCT116 cells assessed as decrease in cell viability after 72 hrs by MTT assay", "type": "functional, cell-based", "details": "HCT-116, 72 h", "procedure,_shortened": "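After 24 h, drug in DMSO added at […]; controls got DMSO. Exposure 72 h, with prostate lines read at 24, 72 and 96 h. Then MTT (0.5 mg/mL) for 3 h, formazan dissolved in DMSO, A595 expressed as % of control. IC50 by nonlinear regression from three independent experiments in triplicate.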"}, "PC-3 [6]": {"tested_on": "PC-3", "test": "Cytotoxicity against human PC3 cells assessed as decrease in cell viability after 72 hrs by MTT assay", "type": "functional, cell-based", "details": "PC-3, 72 h", "procedure,_shortened": "as §1"}, "PBMC [7]": {"tested_on": "PBMC", "test": "Cytotoxicity against human PBMC assessed as decrease in cell viability after 72 hrs by Alamar blue assay", "type": "cell-based", "procedure,_shortened": "(§2)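 PBMC isolated from healthy volunteers' blood on Ficoll. Kept in RPMI 1640 with 20% FBS; proliferation induced with 3% phytohemagglutinin. Plated at 2×10⁴ cells/well; after 24 h, test material in PBS pH 7.4 added at […], controls got PBS. Treated 72 h, with Alamar Blue added for the final 24 h. Absorbance at 570 and 600 nm as % of control. IC50 by nonlinear regression from three independent experiments in triplicate.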"}, "SF-295 [8]": {"tested_on": "SF-295", "test": "Cytotoxicity against human SF295 cells assessed as decrease in cell viability using compound loaded PLGA microcapsule after 72 hrs by MTT assay", "type": "functional, cell-based", "details": "SF-295, 72 h", "procedure,_shortened": "(§3)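 Drug-loaded PLGA microparticles suspended in PBS pH 7.4 and added at […], 24 h after seeding at 0.1×10⁶ cells/well (HCT-116: 0.7×10⁵). Medium RPMI 1640 with 10% FBS, 37°C, 5% CO2. Incubated 72 h, with DU145, PC3 and PC3M read at 24, 72 and 96 h. MTT 0.5 mg/mL for 3 h, formazan in DMSO, A595 as % of control. IC50 by nonlinear regression, three independent experiments in triplicate.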"}, "OVCAR-8 [9]": {"tested_on": "OVCAR-8", "test": "Cytotoxicity against human OVCAR8 cells assessed as decrease in cell viability using compound loaded PLGA microcapsule after 72 hrs by MTT assay", "type": "functional, cell-based", "details": "OVCAR-8, 72 h", "procedure,_shortened": "as §3"}, "HCT-116 [10]": {"tested_on": "HCT-116", "test": "Cytotoxicity against human HCT116 cells assessed as decrease in cell viability using compound loaded PLGA microcapsule after 72 hrs by MTT assay", "type": "functional, cell-based", "details": "HCT-116, 72 h", "procedure,_shortened": "as §3"}, "DU-145 [11]": {"tested_on": "DU-145", "test": "Cytotoxicity against human DU145 cells assessed as decrease in cell viability using compound loaded PLGA microcapsule after 72 hrs by MTT assay", "type": "functional, cell-based", "details": "DU-145, 72 h", "procedure,_shortened": "as §3"}, "PC-3M [12]": {"tested_on": "PC-3M", "test": "Cytotoxicity against human PC3M cells assessed as decrease in cell viability using compound loaded PLGA microcapsule after 72 hrs by MTT assay", "type": "functional, cell-based", "procedure,_shortened": "as §3"}, "PC-3 [13]": {"tested_on": "PC-3", "test": "Cytotoxicity against human PC3 cells assessed as decrease in cell viability using compound loaded PLGA microcapsule after 72 hrs by MTT assay", "type": "functional, cell-based", "details": "PC-3, 72 h", "procedure,_shortened": "as §3"}, "PBMC [14]": {"tested_on": "PBMC", "test": "Cytotoxicity against human PBMC assessed as decrease in cell viability using compound loaded PLGA microcapsule after 72 hrs by Alamar blue assay", "type": "cell-based", "procedure,_shortened": "as §2"}, "PC-3M [15]": {"tested_on": "PC-3M", "test": "Cytotoxicity against human PC3M cells assessed as decrease in cell viability after 24 hrs by MTT assay", "type": "functional, cell-based", "procedure,_shortened": "as §1"}, "PC-3M [16]": {"tested_on": "PC-3M", "test": "Cytotoxicity against human PC3M cells assessed as decrease in cell viability using compound loaded PLGA microcapsule after 24 hrs by MTT assay", "type": "functional, cell-based", "procedure,_shortened": "as §3"}, "PC-3M [17]": {"tested_on": "PC-3M", "test": "Cytotoxicity against human PC3M cells assessed as decrease in cell viability after 96 hrs by MTT assay", "type": "functional, cell-based", "procedure,_shortened": "as §1"}, "PC-3M [18]": {"tested_on": "PC-3M", "test": "Cytotoxicity against human PC3M cells assessed as decrease in cell viability using compound loaded PLGA microcapsule after 96 hrs by MTT assay", "type": "functional, cell-based", "procedure,_shortened": "as §3"}, "PC-3 [19]": {"tested_on": "PC-3", "test": "Cytotoxicity against human PC3 cells assessed as decrease in cell viability after 24 hrs by MTT assay", "type": "functional, cell-based", "procedure,_shortened": "as §1"}, "PC-3 [20]": {"tested_on": "PC-3", "test": "Cytotoxicity against human PC3 cells assessed as decrease in cell viability using compound loaded PLGA microcapsule after 24 hrs by MTT assay", "type": "functional, cell-based", "procedure,_shortened": "as §3"}, "DU-145 [21]": {"tested_on": "DU-145", "test": "Cytotoxicity against human DU145 cells assessed as decrease in cell viability after 24 hrs by MTT assay", "type": "functional, cell-based", "procedure,_shortened": "as §1"}, "DU-145 [22]": {"tested_on": "DU-145", "test": "Cytotoxicity against human DU145 cells assessed as decrease in cell viability using compound loaded PLGA microcapsule after 24 hrs by MTT assay", "type": "functional, cell-based", "procedure,_shortened": "as §3"}, "PC-3 [23]": {"tested_on": "PC-3", "test": "Cytotoxicity against human PC3 cells assessed as decrease in cell viability after 96 hrs by MTT assay", "type": "functional, cell-based", "procedure,_shortened": "as §1"}, "PC-3 [24]": {"tested_on": "PC-3", "test": "Cytotoxicity against human PC3 cells assessed as decrease in cell viability using compound loaded PLGA microcapsule after 96 hrs by MTT assay", "type": "functional, cell-based", "procedure,_shortened": "as §3"}, "DU-145 [25]": {"tested_on": "DU-145", "test": "Cytotoxicity against human DU145 cells assessed as decrease in cell viability after 96 hrs by MTT assay", "type": "functional, cell-based", "procedure,_shortened": "as §1"}, "DU-145 [26]": {"tested_on": "DU-145", "test": "Cytotoxicity against human DU145 cells assessed as decrease in cell viability using compound loaded PLGA microcapsule after 96 hrs by MTT assay", "type": "functional, cell-based", "procedure,_shortened": "as §3"}, "PC-3M [27]": {"tested_on": "PC-3M", "test": "Induction of morphological changes in human PC3M cells at 11.2 uM after 24 to 72 hrs by hematoxylin/eosin staining-based light microscopic method", "type": "functional, cell-based", "procedure,_shortened": "(§4)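 PC3M cells exposed to free or PLGA-encapsulated drug, then stained with hematoxylin/eosin and examined by light microscopy (400×) after 24, 48 and 72 h.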"}, "PC-3M [28]": {"tested_on": "PC-3M", "test": "Induction of morphological changes in human PC3M cells at 5.4 uM using compound loaded PLGA microcapsule after 24 to 72 hrs by hematoxylin/eosin staining-based light microscopic method", "type": "functional, cell-based", "procedure,_shortened": "as §4"}}, "note": "Active and inactive are the calls of the source. The calls are words filed in the database; no cut-off is given here."}
{"smiles": "COc1cccc2c1C(=O)c1c(O)c3c(c(O)c1C2=O)C[C@@](O)(C(=O)CO)C[C@@H]3O[C@H]1C[C@H](N)[C@H](O)[C@H](C)O1", "note": "[DOXORUBICIN]", "values": [{"measurement": "IC50", "setting": "OVCAR-8 [1]", "value": 620, "unit": "nM"}, {"measurement": "IC50", "setting": "DU-145 [2]", "value": 153, "unit": "nM"}, {"measurement": "IC50", "setting": "PC-3M [3]", "value": 368, "unit": "nM"}]}
{"smiles": "CC1(C)CC2=C(O1)c1ccccc1C(=O)C2=O", "note": "[NOR-BETA-LAPACHONE]", "values": [{"measurement": "IC50", "setting": "SF-295 [4]", "value": 1450, "unit": "nM"}, {"measurement": "IC50", "setting": "OVCAR-8 [1]", "value": 2580, "unit": "nM"}, {"measurement": "IC50", "setting": "HCT-116 [5]", "value": 1580, "unit": "nM"}, {"measurement": "IC50", "setting": "DU-145 [2]", "value": 1390, "unit": "nM"}, {"measurement": "IC50", "setting": "PC-3M [3]", "value": 8970, "unit": "nM"}, {"measurement": "IC50", "setting": "PC-3 [6]", "value": 1450, "unit": "nM"}, {"measurement": "IC50", "setting": "PBMC [7]", "value": 10000, "unit": "nM"}, {"measurement": "IC50", "setting": "SF-295 [8]", "value": 7400, "unit": "nM"}, {"measurement": "IC50", "setting": "OVCAR-8 [9]", "value": 13700, "unit": "nM"}, {"measurement": "IC50", "setting": "HCT-116 [10]", "value": 7480, "unit": "nM"}, {"measurement": "IC50", "setting": "DU-145 [11]", "value": 2380, "unit": "nM"}, {"measurement": "IC50", "setting": "PC-3M [12]", "value": 4590, "unit": "nM"}, {"measurement": "IC50", "setting": "PC-3 [13]", "value": 1850, "unit": "nM"}, {"measurement": "IC50", "setting": "PBMC [14]", "value": 10000, "unit": "nM"}, {"measurement": "IC50", "setting": "PC-3M [15]", "value": 1.89, "unit": "µg/mL"}, {"measurement": "IC50", "setting": "PC-3M [16]", "value": 2.44, "unit": "µg/mL"}, {"measurement": "IC50", "setting": "PC-3M [17]", "value": 1.79, "unit": "µg/mL"}, {"measurement": "IC50", "setting": "PC-3M [18]", "value": 1.4, "unit": "µg/mL"}, {"measurement": "Activity", "setting": "PC-3 [19]", "value": "Active"}, {"measurement": "Activity", "setting": "PC-3 [20]", "value": "Active"}, {"measurement": "Activity", "setting": "DU-145 [21]", "value": "Active"}, {"measurement": "Activity", "setting": "DU-145 [22]", "value": "Active"}, {"measurement": "Activity", "setting": "PC-3 [23]", "value": "Active"}, {"measurement": "Activity", "setting": "PC-3 [24]", "value": "Active"}, {"measurement": "Activity", "setting": "DU-145 [25]", "value": "Active"}, {"measurement": "Activity", "setting": "DU-145 [26]", "value": "Active"}, {"measurement": "Activity", "setting": "PC-3M [27]", "value": "Active"}, {"measurement": "Activity", "setting": "PC-3M [28]", "value": "Active"}]}
